Results published in publication PMC5743405 (International Journal of Oncology, 2017).

Legend:
ADORA3 = experiment: PathHunter β-arrestin; format: cell-based; conditions: 6 μM
How it was run: (§1)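 β-Arrestin recruitment assay: the enzyme acceptor is fused to β-arrestin and the ED fragment to the GPCR. Recruitment restores β-galactosidase, read by chemiluminescence. % activity = 100% × (test − vehicle)/(max control ligand − vehicle). % inhibition = 100% × (1 − (test − vehicle)/(EC80 control − vehicle)). An agonist hit needs >30% activity and RLU > baseline + 3×SD. An antagonist hit needs >35% inhibition and RLU < EC80 RLU − 3×SD.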

MUC5B [1] = experiment: MUC5B ELISA, JJ012 cell lysates; format: cell-based; conditions: PRP-1 at 1 μg/ml; human JJ012 cell lysates
How it was run: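 Cells trypsinized at confluency and seeded in 6-well clusters at 1×10^6 cells/ml. Test compound added to experimental wells only, controls untreated. Overnight at 37°C, 5% CO2. Cells washed in ice-cold PBS with protease inhibitor, lysed in buffer with protease inhibitor (1:100), scraped and spun at 15,000 × g, 4°C. Protein measured in supernatant. MUC5B quantified with a commercial human MUC5B ELISA kit.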

TLR6 [2] = experiment: RT2 qPCR primer assay, JJ012 cells; format: cell-based, human
How it was run: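 RNA was extracted, checked by spectrophotometry and reverse-transcribed. Custom RT2 SYBR-Green primer assays were run on three samples in technical triplicate. Ct was normalised to mean GAPDH/ACTB, ΔΔCt taken versus control, and fold change = 2^−ΔΔCt.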

CXCR6 = experiment: PathHunter β-arrestin; format: cell-based; conditions: 6 μM
How it was run: (§2)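 Engineered cells express the receptor fused to one β-galactosidase fragment (ED) and β-arrestin fused to the complementing fragment (EA). Receptor activation recruits β-arrestin, which restores enzyme activity, and this is read by chemiluminescence (RLU). Agonist % activity is 100% × (test − vehicle)/(maximal control ligand − vehicle). Antagonist mode is challenged with an EC80 control agonist, and % inhibition is 100% × (1 − (test − vehicle)/(EC80 − vehicle)). Hits require >30% activity or >35% inhibition, plus a 3×SD RLU margin.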

CXCR1 = experiment: PathHunter β-arrestin; format: cell-based; conditions: antagonist mode, 6 μM
How it was run: as §2

CCR7 = experiment: PathHunter β-arrestin; format: cell-based; conditions: 6 μM
How it was run: as §2

nuclear receptor = experiment: PathHunter NHR assays, nhrMAX panel, agonist mode; format: cell-based; conditions: summary of Table IV
How it was run: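 Enzyme fragment complementation: a ligand-activated NHR moves to the nucleus and recruits a steroid receptor co-activator peptide fusion, restoring β-galactosidase, read by chemiluminescence. Agonist interaction measured over 6 h. Hit requires >30% activity and mean RLU above baseline RLU + 3 × baseline SD.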

DRD1 = experiment: PathHunter β-arrestin; format: cell-based; conditions: antagonist mode, 6 μM
How it was run: as §2

EDG6 = experiment: PathHunter β-arrestin; format: cell-based; conditions: 6 μM
How it was run: as §2

CCR9 = experiment: PathHunter β-arrestin; format: cell-based; conditions: 6 μM
How it was run: as §2

GLP1R = experiment: PathHunter β-arrestin; format: cell-based; conditions: antagonist mode, 6 μM
How it was run: (§3)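 Vendor-run (DiscoveRx) PathHunter enzyme fragment complementation. β-Arrestin carries the EA fragment and the receptor carries ED; recruitment restores β-gal activity, read by chemiluminescence (RLU). Agonist % activity = vehicle-subtracted RLU relative to max control ligand (gpcrMAX) or to vehicle (orphanMAX). Antagonist % inhibition = 100% × (1 − vehicle-subtracted sample RLU / vehicle-subtracted EC80 agonist control RLU).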

TLR6 [3] = experiment: immunocytochemistry, colocalization with TLR6, JJ012 cells; format: cell-based, human; conditions: TLR6 yellow (DyLight 550), PRP-1 green (Alexa Fluor 488)
OPRM1 = experiment: PathHunter β-arrestin; format: cell-based; conditions: 6 μM
How it was run: (§4)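 β-Arrestin recruitment to GPCR read by β-galactosidase fragment complementation and chemiluminescence. Agonist: % = 100 × (test − vehicle)/(max control ligand − vehicle), hit at >30% and RLU > baseline + 3 SD. Antagonist, against EC80 agonist: % inhibition = 100 × (1 − (test − vehicle)/(EC80 − vehicle)), hit at >35% and RLU < EC80 − 3 SD.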

SSTR3 = experiment: PathHunter β-arrestin; format: cell-based; conditions: 6 μM
How it was run: as §4

NPBWR1 = experiment: PathHunter β-arrestin; format: cell-based; conditions: agonist mode, 6 μM
How it was run: as §3

P2RY1 = experiment: PathHunter β-arrestin; format: cell-based; conditions: 6 μM
How it was run: as §4

EDG4 = experiment: PathHunter β-arrestin; format: cell-based; conditions: antagonist mode, 6 μM
How it was run: as §2

MC3R = experiment: PathHunter β-arrestin; format: cell-based; conditions: 6 μM
How it was run: as §3

CALCRL-RAMP1 = experiment: PathHunter β-arrestin; format: cell-based; conditions: antagonist mode, 6 μM
How it was run: as §1

CALCR-RAMP2 = experiment: PathHunter β-arrestin; format: cell-based; conditions: agonist mode, 6 μM
How it was run: as §1

HTR1B = experiment: PathHunter β-arrestin; format: cell-based; conditions: antagonist mode, 6 μM
How it was run: as §3

CALCR = experiment: PathHunter β-arrestin; format: cell-based; conditions: 6 μM
How it was run: as §1

HRH2 = experiment: PathHunter β-arrestin; format: cell-based; conditions: 6 μM
How it was run: as §3

MUC5B [4] = experiment: TriCEPS ligand-receptor capture; format: binding, human; conditions: 10 μg/ml PRP-1
CHRM3 = experiment: PathHunter β-arrestin; format: cell-based; conditions: 6 μM
How it was run: as §2

EBI2 = experiment: PathHunter β-arrestin; format: cell-based; conditions: antagonist mode, 6 μM
How it was run: as §2

CCR2 = experiment: PathHunter β-arrestin; format: cell-based; conditions: antagonist mode, 6 μM
How it was run: as §1

GPR120 = experiment: PathHunter β-arrestin; format: cell-based; conditions: 6 μM
How it was run: as §3

GPR35 = experiment: PathHunter β-arrestin; format: cell-based; conditions: 6 μM
How it was run: as §3

TSHR(L) = experiment: PathHunter β-arrestin; format: cell-based; conditions: antagonist mode, 6 μM

Proline rich polypeptide 1 [PRP-1]
% Activity (ADORA3; agonist mode): 1%
% Inhibition (ADORA3; antagonist mode): −3%
MUC5B presence in cell lysates (MUC5B [1]): 440 ng/mL
gene expression (TLR6 [2]; 1 μg/ml PRP-1, heat map, vs nontreated control, technical triplicates): high expression
fold change (∆Ct) (TLR6 [2]; qRT-PCR): did not report significant fold change
% Activity (CXCR6; agonist mode): 2%
% Inhibition (CXCR6; antagonist mode): −6%
% Inhibition (CXCR1): −1%
% Activity (CCR7; agonist mode): 1%
% Inhibition (CCR7; antagonist mode): −2%
nuclear receptor agonism (nuclear receptor): neither that this peptide was agonist for orphan receptors (Table III) or agonist/antagonist for nuclear receptor
% Inhibition (DRD1): −5%
% Activity (EDG6; agonist mode): −2%
% Inhibition (EDG6; antagonist mode): 4%
% Activity (CCR9; agonist mode): 1%
% Inhibition (CCR9; antagonist mode): −6%
% Inhibition (GLP1R): −9%
colocalization with TLR6 (TLR6 [3]): nuclear and cytoplasmic colocalization with PRP-1 is demonstrated
% Activity (OPRM1; agonist mode): 1%
% Inhibition (OPRM1; antagonist mode): −2%
% Activity (SSTR3; agonist mode): 1%
% Inhibition (SSTR3; antagonist mode): −5%
% Activity (NPBWR1): 3%
% Activity (P2RY1; agonist mode): −1%
% Inhibition (P2RY1; antagonist mode): 1%
% Inhibition (EDG4): 5%
% Activity (MC3R; agonist mode): 3%
% Inhibition (MC3R; antagonist mode): −6%
% Inhibition (CALCRL-RAMP1): 4%
% Activity (CALCR-RAMP2): 2%
% Inhibition (HTR1B): 4%
% Activity (CALCR; agonist mode): 1%
% Inhibition (CALCR; antagonist mode): 1%
% Activity (HRH2; agonist mode): 1%
% Inhibition (HRH2; antagonist mode): 1%
binding partner detection (MUC5B [4]): detected MUC5B as binding partner with 10 μg/ml PRP-1 treatment
% Activity (CHRM3; agonist mode): 2%
% Inhibition (CHRM3; antagonist mode): −6%
% Inhibition (EBI2): −1%
% Inhibition (CCR2): −3%
% Activity (GPR120; agonist mode): 1%
% Inhibition (GPR120; antagonist mode): −6%
% Activity (GPR35; agonist mode): 1%
% Inhibition (GPR35; antagonist mode): −6%
% Inhibition (TSHR(L)): −4%
